ABCG2 block – human ABCG2 inhibition, ABCB1 as counter-screen | Q9UNQ0 | IgMXP3 cells, JC-1 efflux, flow cytometry | inhibition, % at 6.6 µM | actives 0.1% (n = 190,000) | AID 1325;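 active = inhibition above 80%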;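 also: 0% = DMSO and 100% = nicardipine control wells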
Target sequence (Q9UNQ0 whole entry, looked up): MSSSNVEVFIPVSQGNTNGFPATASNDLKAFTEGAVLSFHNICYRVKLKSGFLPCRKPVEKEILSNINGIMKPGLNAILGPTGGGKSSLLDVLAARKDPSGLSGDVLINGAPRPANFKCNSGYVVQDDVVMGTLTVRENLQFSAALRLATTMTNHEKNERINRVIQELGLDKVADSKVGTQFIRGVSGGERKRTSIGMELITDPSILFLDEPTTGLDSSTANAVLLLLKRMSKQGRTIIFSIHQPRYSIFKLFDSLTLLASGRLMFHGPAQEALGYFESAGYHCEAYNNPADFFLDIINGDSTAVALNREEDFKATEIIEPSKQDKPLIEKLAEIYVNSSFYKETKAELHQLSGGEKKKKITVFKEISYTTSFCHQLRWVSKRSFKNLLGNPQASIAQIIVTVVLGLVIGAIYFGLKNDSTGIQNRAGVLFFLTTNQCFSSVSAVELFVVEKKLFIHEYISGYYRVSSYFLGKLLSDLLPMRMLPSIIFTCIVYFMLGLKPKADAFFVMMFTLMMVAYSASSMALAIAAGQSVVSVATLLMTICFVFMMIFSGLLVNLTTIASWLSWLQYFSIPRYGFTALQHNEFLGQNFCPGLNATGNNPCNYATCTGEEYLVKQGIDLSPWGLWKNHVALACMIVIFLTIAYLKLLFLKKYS
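Test system: IgMXP3 (ABCG2) plus far-red-tagged CCRF-Adr (ABCB1) cells / Amount: 3 million cells/mL in well / Reagent: JC-1 transporter substrate / Timing: 10 min compound exposure, 25 °C / Signal: flow cytometry, 530 nm JC-1 signal / Read-out: percent efflux inhibition, scaled nicardipine 100% to DMSO 0% / Benchmarks: nicardipine as high control, DMSO as low control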
Autophagy HCS – alters autophagy in cells | actives 0.98% (n = 190,000) | AID 463193 | calls only at 10 µM (by protocol) | MEF GFP-LC3 puncta imaging; test concentration mostly 10 µM;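 active = percentage of spot-positive cells more than 3 SD above its plate mean, without a fluorescence outlier flag or 80% toxicity; inconclusive = no clear call, values can overlap the other calls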;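 also: spot-positive cell cutoff set from DMSO-treated cells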
sdo1 growth – sdo1-depleted yeast growth rescue | S. cerevisiae sdo1-depleted JHY4D growth rescue, OD600 30 h; hits give high values; pdr5 snq2 efflux-pump mutant strain | actives 0.21% (n = 140,000) | z-score at 10 µM;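 active = z-score above 3 at both the 24 hr and the 30 hr optical density reads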;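 also: z-score against mean and SD of all compound wells on the same plate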
ROMK primary – human ROMK K+ channel modulation, primary screen. Tet-inducible ROMK, thallium flux fluorescence; actives lie on both sides. B-score at 10 µM. actives 2% (n = 130,000). AID 1918;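 active = signal ratio slope over the read window, or its plate-corrected B-score, at least 3 SD from the plate mean, either direction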;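 also: B-score of the F/F0 ratio slope over 7 to 12 s after thallium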
ABCB1 inh – inhibitors of human ABCB1 transporter, ABCG2 counter-screen. P08183. CCRF-Adr cells, JC-1 efflux, flow cytometry. inhibition, % at 6.6 µM. actives 0.067% (n = 190,000). AID 1326; in the data active = inhibition above about 40%;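 also: 0% = vehicle and 100% = reference inhibitor; higher value means more JC-1 retained so stronger ABCB1 efflux block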
Insulin prom up – MIN6 insulin promoter up-regulation; AID 1625; actives 0.3% (n = 190,000); z-score at 5 µM; MIN6 insulin promoter-GFP reporter, high-content imaging; hits give high values;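 active = z-score above 3 at 5 µM with at least 500 cells counted in the well; inconclusive = wells under 500 cells, flagged as cytotoxic or low count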
ROMK hit retest – retested hit modulating human ROMK potassium channel. shares compounds with ROMK primary. ROMK thallium flux, fluorescence ratio; hits give low values. normalized thallium flux (F/F0 slope) at 10 µM. actives 54% (n = 3,000). AID 1917;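 active = Flux at 10 µM at least 3 SD below or above vehicle control mean in one or both replicates; inconclusive = no clear call, values can overlap the other calls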
The depositor's hits bear a star; i = inactive; u = inconclusive; x = no result given. Rows were chosen to be rich in hits. Some 2.3% of all compounds tested hit in one or more screens of this group.

SMILES	ABCG2 block	Autophagy HCS	sdo1 growth	ROMK primary	ABCB1 inh	Insulin prom up	ROMK hit retest
ON/C=N/C(=S)Nc1ncc(C(F)(F)F)cc1Cl	20	i	x	0.32	1	0.25	x
O=S1(=O)CC(O)C(N=Nc2c(O)n(Cc3ccccc3)c3ccccc23)C1 (stereo not drawn)	x	x	x	x	x	0.09	x
CCOC(=O)/C=c1\s/c(=C\c2ccc(C)cc2)c(=O)n1CC(=O)NCc1ccco1	4	i	0.65	-0.76	1	-0.86	x
CC(C)(C)Sc1ccc([N+](=O)[O-])cc1C(=O)Nc1ccncc1	x	x	x	x	x	-0.24	x
COc1ccc(Cn2nnnc2C(c2cc3cc(C)ccc3[nH]c2=O)N2CCN(C)CC2)cc1 (stereo not drawn)	1	i	x	-3	0	-0.12	0.076
CCn1cc(C(=O)NCc2ccc(C)o2)c2cc(OC)c(OC)cc2c1=O	5	i	-1.1	x	1	0.25	u
COc1ccc(NC(=O)CC2CCCC2)cc1S(=O)(=O)N1CCCCC1	2	i	-0.92	-0.52	0	0.07	x
CC1(c2ccccc2)CC(C)(C)N2C(=O)Cc3cccc1c32 (stereo not drawn)	1	i	x	-0.0032	0	-1.1	x
CCc1ccc(NC(=O)COC(=O)/C=C/c2c(C)nn(C3CCS(=O)(=O)C3)c2Cl)cc1 (stereo not drawn)	23	i	x	-0.39	0	-0.02	x
O=c1oc2ccc3ccccc3c2cc1-c1nnc(-c2cccs2)o1	-11	i	-1	-3*	-6	-0.34	u
CN1C(=S)N(c2cccnc2)C(=O)/C1=C\c1ccc(N(C)C)cc1	4	i	x	-5.5*	1	x	0.041*
COc1ccccc1N1CCN(C(=O)c2coc(=O)c(Br)c2)CC1	x	x	x	x	x	-0.15	x
CN1CCC(N(C)C(=O)/C(C#N)=C/c2ccc(OC(F)F)cc2)CC1	x	x	x	x	x	-0.08	0.046*
Cc1ccc2[nH]c3c(N4CCN(Cc5ccccc5)CC4)ncnc3c2c1	4	i	-0.66	-0.65	3	x	x
CCOC(=O)c1ccc2nc(NC(=O)c3cccs3)sc2c1	9	i	-0.56	x	-1	x	0.074
O=C(O)c1cc2c(s1)-c1ccccc1OC2	1	i	0.67	x	0	x	u
Cc1cccc(C)c1OCC(=O)Nc1cccc(-c2nnc(-c3ccccc3)o2)c1	61	i	-1.7	-1.8	14	-0.32	x
O=C(CCl)c1ccc2c(c1)CCN2C(=O)C1CCCCC1	-3	i	x	x	-1	0.94	x
COc1ccc(Cn2nnnc2C(c2ccc(C)cc2)N2CCN(C3CCCC3)CC2)cc1 (stereo not drawn)	0	i	0.18	x	2	0.16	0.053*
COCCCNC(=O)C1CCN(S(=O)(=O)c2c(C)noc2/C=C\c2ccc(OC)cc2)CC1	2	i	-0.61	x	1	-0.91	x
CC(CCc1ccccc1)NC(=O)CN1CCN(c2ccccc2)CC1 (stereo not drawn)	0	i	x	-2.9*	0	0.05	0.061*
CCOC(=O)C1=C(O)/C(=C/c2ccc(OCC(=O)O)c(OC)c2)SC1=Nc1ccc(OC)cc1	-2	i	1.3	x	-1	1.1	0.081
CC(=O)c1sc(NC(=O)c2c(F)cccc2F)nc1-c1ccccc1	-4	i	x	-12*	-2	1.8	0.078
COc1ccc(C2CC(C)(c3ccc(OC)cc3)Nc3ccccc3N2)cc1 (stereo not drawn)	x	x	x	x	x	0.07	0.087
Cc1cc(-c2nc3ncccc3o2)ccc1NC(=S)NC(=O)C(C)C	13	i	x	0.67	1	-0.74	x
SMILES	ABCG2 block	Autophagy HCS	sdo1 growth	ROMK primary	ABCB1 inh	Insulin prom up	ROMK hit retest
COc1cccc(NC=C2C(=O)OC3(CCCCC3)OC2=O)c1	4	i	0	-0.66	1	0.02	x
N#CC1=C(N)C(C#N)(C#N)C(c2ccc[nH]2)C2CCCC=C12 (stereo not drawn)	1	i	0.53	-6.5*	0	-0.43	0.053*
Cc1nn(CCc2nn[nH]n2)c2nc(-c3ccc(C4CCCCC4)cc3)cc(C(F)(F)F)c12	0	i	x	1.1	0	1.8	x
O=C(NCc1c(Cl)cccc1Oc1ccccc1)c1ccccc1	x	x	x	x	x	0.45	x
COc1ccc(C(=O)N2CCN(c3ccccn3)CC2)cc1[N+](=O)[O-]	6	i	x	0.8	0	-0.19	x
CN1CCN(CC2(O)CCN(S(=O)(=O)c3ccc(Cl)cc3)CC2)CC1	1	i	x	1.6	0	-0.37	x
CCOC(=O)C1(CCc2ccccc2)CCN(Cc2c(O)cccc2OC)CC1	0	i	x	-2.8*	1	-1.7	0.055*
O=C(c1ccco1)N1CCN(S(=O)(=O)c2ccc(S(=O)(=O)NC3CC3)cc2)CC1	1	i	0.99	x	1	-0.36	x
CC1=NN(c2ccccc2)C(=O)/C1=C/C=C/C=C/N(C)C	0	i	x	-2.4*	0	x	0.065*
Fc1ccc(NCc2nnc(SCc3nnc(-c4ccccc4)o3)n2Cc2ccccc2)cc1	5	i	-1.1	-4.8*	2	-4.8	0.05*
O=C(c1ccco1)N1CCN(S(=O)(=O)c2ccc(Oc3ccccc3)cc2)CC1	0	i	-0.57	x	0	0.09	0.067*
CCOc1cc(/C=C(\C#N)C(N)=O)ccc1OS(=O)(=O)c1ccccc1	20	i	-1	-5*	3	-0.03	0.033*
O=C(c1ccc(CSc2nc3ccncc3[nH]2)cc1)N1CCCCC1	4	i	1.8	-0.045	1	0.37	x
O=C(O)c1ccc2c(c1)C1C=CCC1C(c1cc3c(cc1Br)OCO3)N2 (stereo not drawn)	-1	i	x	4*	-1	0.27	0.089
CCCC(=O)Nc1ccc(Cc2ccc(NC(=O)CCC)c(C(=O)O)c2)cc1C(=O)O	5	i	x	0.11	2	0.07	x
O=C(CSc1nnc(-c2ccc(S(=O)(=O)N3CCCC3)cc2)n1CC1CCCO1)NC1CC1 (stereo not drawn)	1	i	0.94	x	0	-0.29	0.091
COc1ccc(NC(=O)CCN2CCN(S(=O)(=O)c3cc(Cl)ccc3OC)CC2)cc1	1	i	0.69	-3.3*	0	-0.71	0.061*
O=C(O)/C=C/C(=O)Nc1ccc(-c2ccccc2)cc1	0	i	x	0.9	0	-0.11	x
COc1ccccc1C/C(N)=N/OC(=O)c1ccc2c(c1)OCO2	16	i	x	-3.1*	0	-0.06	0.072

Source: PubChem (several laboratories)
